In brackets after ≈: the same amount, converted by molar mass.
Assays:
Pantothenate synthetase = biological target: T1, Pantothenate synthetase (Mycobacterium tuberculosis, UniProt P9WIL5); assay: Inhibition of Mycobacterium tuberculosis pantothenate synthetase expressed in Escherichia coli BL21 (DE3) by spectrophotometry
T1 sequence (P9WIL5 whole entry): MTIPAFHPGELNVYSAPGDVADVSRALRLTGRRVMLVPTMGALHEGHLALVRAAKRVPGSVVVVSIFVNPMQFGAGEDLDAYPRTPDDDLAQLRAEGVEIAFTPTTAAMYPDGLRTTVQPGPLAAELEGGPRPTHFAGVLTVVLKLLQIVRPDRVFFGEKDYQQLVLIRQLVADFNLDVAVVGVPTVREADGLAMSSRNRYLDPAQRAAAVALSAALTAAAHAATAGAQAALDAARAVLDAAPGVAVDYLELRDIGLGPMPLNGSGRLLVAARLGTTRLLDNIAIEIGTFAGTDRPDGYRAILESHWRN
In short: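 Reaction started by adding PS diluted in buffer; absorbance at 340 nm read every 12 s for 120 s. Percent inhibition = 100 × [1 − (compound rate − background rate)/(full reaction rate − background rate)].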

[1] = test system: Mycobacterium tuberculosis; assay: Antimycobacterial activity against Mycobacterium tuberculosis H37Rv ATCC 27294 assessed as growth inhibition after 28 days by agar dilution method; format: functional; conditions: H37Rv ATCC 27294, 672 h
In short: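 Agar dilution in Middlebrook 7H11 with OADC; two-fold dilutions, final 50 to 0.78 µg/mL. Inoculum from fresh 7H11 slants, 1 mg/mL wet weight in 0.05% Tween 80 saline, diluted 10⁻² (~10⁷ cfu/mL); 5 µL spotted per tube. Incubated 37 °C, read at 28 days; MIC = lowest concentration giving complete growth inhibition. Isoniazid, ethambutol, GSK358607A references.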

[2] = Cytotoxicity against mouse RAW264.7 cells assessed as inhibition of cell viability at 50 uM after 72 hrs by MTT assay; format: cell-based; conditions: read-out: INH
[3] = biological target: T2, Pantothenate synthetase (Mycobacterium tuberculosis) (UniProt P9WIL5); assay: Binding affinity to Mycobacterium tuberculosis pantothenate synthetase assessed as melting temperature by differential scanning fluorimetry
T2 sequence (whole entry): T1 sequence (P9WIL5 whole entry)
In short: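 Protein–ligand complexes with SYPRO Orange dye heated 25 to 95 °C in 0.1 °C steps; fluorescence tracked to obtain Tm, with shift relative to native protein taken as stabilisation from binding.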

Cc1nc2ccccn2c1C(=O)N/N=C/c1ccccc1
IC50 (Pantothenate synthetase): 4.86 µM | MIC [1]: 179 µM (≈ 49.9 µg/mL)

Cc1nc2ccccn2c1C(=O)N/N=C/c1ccc(O)cc1
IC50 (Pantothenate synthetase): 7.49 µM | cytotoxicity at 72 h, 50 µM [2]: 19.4% | MIC [1]: 21.2 µM (≈ 6.24 µg/mL)

Cc1nc2ccccn2c1C(=O)Nc1ccccn1
IC50 (Pantothenate synthetase): > 25 µM | MIC [1]: 98.8 µM (≈ 24.9 µg/mL)

COc1cc(/C=N/NC(=O)c2c(C)nc3ccccn23)cc(OC)c1OC
IC50 (Pantothenate synthetase): 7.05 µM | MIC [1]: 67.8 µM (≈ 25 µg/mL)

Cc1nc2ccccn2c1C(=O)Nc1cccc(C(F)(F)F)c1
IC50 (Pantothenate synthetase): 7.01 µM | MIC [1]: 78.1 µM (≈ 24.9 µg/mL)

Cc1nc2ccccn2c1C(=O)NNC(=O)c1ccc(Oc2ccccc2)cc1
IC50 (Pantothenate synthetase): 7.22 µM | MIC [1]: 32.3 µM (≈ 12.5 µg/mL)

COc1ccc(/C=N/NC(=O)c2c(C)nc3ccccn23)cc1
IC50 (Pantothenate synthetase): 6.37 µM | MIC [1]: 80.9 µM (≈ 24.9 µg/mL)

Cc1ccc2nc(C)c(C(=O)NCc3cccs3)n2c1
IC50 (Pantothenate synthetase): 8.12 µM | MIC [1]: 0.19 µM (≈ 0.0542 µg/mL)

Cc1nc2ccccn2c1C(=O)NCc1ccccc1
IC50 (Pantothenate synthetase): 2.74 µM | cytotoxicity at 72 h, 50 µM [2]: 24.5% | MIC [1]: 23.5 µM (≈ 6.23 µg/mL)

COc1ccccc1C(=O)NNC(=O)c1c(C)nc2ccccn12
IC50 (Pantothenate synthetase): 8.21 µM | cytotoxicity at 72 h, 50 µM [2]: 19% | MIC [1]: 19.2 µM (≈ 6.24 µg/mL)

Cc1nc2ccccn2c1C(=O)NC1CCCCC1
IC50 (Pantothenate synthetase): 1.99 µM | MIC [1]: 96.9 µM (≈ 24.9 µg/mL)

Cc1nc2ccccn2c1C(=O)Nc1ccc(Cl)cc1
IC50 (Pantothenate synthetase): 2.6 µM | MIC [1]: 87.4 µM (≈ 25 µg/mL)

Cc1nc2ccccn2c1C(=O)NNC(=O)c1ccccc1
IC50 (Pantothenate synthetase): 3.54 µM | MIC [1]: 42.4 µM (≈ 12.5 µg/mL)

Cc1nc2ccccn2c1C(=O)NNC(=O)c1cccc([N+](=O)[O-])c1
IC50 (Pantothenate synthetase): 9.2 µM | MIC [1]: 36.8 µM (≈ 12.5 µg/mL)

Cc1nc2ccccn2c1C(=O)N/N=C/c1ccc(OCc2ccccc2)cc1
IC50 (Pantothenate synthetase): 5.37 µM | MIC [1]: 32.5 µM (≈ 12.5 µg/mL)

Cc1nc2ccccn2c1C(=O)N/N=C/c1ccc(F)cc1
IC50 (Pantothenate synthetase): 3.77 µM | cytotoxicity at 72 h, 50 µM [2]: 20.9% | MIC [1]: 21 µM (≈ 6.23 µg/mL)

CC[C@@H](CO)NCCN[C@@H](CC)CO [ETHAMBUTOL]
IC50 (Pantothenate synthetase): > 25 µM | MIC [1]: 7.64 µM (≈ 1.56 µg/mL)

NNC(=O)c1ccncc1 [ISONIAZID]
IC50 (Pantothenate synthetase): > 25 µM | MIC [1]: 0.72 µM (≈ 0.0987 µg/mL)

Cc1nc2ccccn2c1C(=O)Nc1ccccc1
IC50 (Pantothenate synthetase): 12.8 µM | MIC [1]: 188 µM (≈ 47.2 µg/mL)

Cc1nc2ccccn2c1C(=O)N/N=C/c1ccc(Br)cc1
IC50 (Pantothenate synthetase): 4.43 µM | MIC [1]: 35 µM (≈ 12.5 µg/mL)

Cc1ccc(/C=N/NC(=O)c2c(C)nc3ccccn23)cc1
IC50 (Pantothenate synthetase): 7.46 µM | cytotoxicity at 72 h, 50 µM [2]: 16.7% | MIC [1]: 21.3 µM (≈ 6.24 µg/mL)

Cc1nc2ccccn2c1C(=O)NNC(=O)c1ccc(Cl)cc1Cl
IC50 (Pantothenate synthetase): 5.13 µM | cytotoxicity at 72 h, 50 µM [2]: 20.1% | MIC [1]: 17.2 µM (≈ 6.25 µg/mL)

Cc1nc2ccccn2c1C(=O)NNC(=O)C1CCCCC1
IC50 (Pantothenate synthetase): 7.7 µM | cytotoxicity at 72 h, 50 µM [2]: 31.7% | MIC [1]: 10.4 µM (≈ 3.12 µg/mL)

Cc1nc2ccccn2c1C(=O)NCCc1ccccc1
IC50 (Pantothenate synthetase): 5.77 µM | MIC [1]: 89.3 µM (≈ 24.9 µg/mL)

Cc1nc2ccccn2c1C(=O)NNC(=O)c1cccc2ccccc12
IC50 (Pantothenate synthetase): 1.9 µM | cytotoxicity at 72 h, 50 µM [2]: 28.4% | Tm [3]: 51 °C | MIC [1]: 4.53 µM (≈ 1.56 µg/mL)

CCOc1ccc(NC(=O)c2c(C)nc3ccccn23)cc1
IC50 (Pantothenate synthetase): > 25 µM | MIC [1]: 42.2 µM (≈ 12.5 µg/mL)

Cc1nc2ccccn2c1C(=O)N/N=C/c1ccc(C(F)(F)F)cc1
IC50 (Pantothenate synthetase): 8.18 µM | cytotoxicity at 72 h, 50 µM [2]: 24.6% | MIC [1]: 9.01 µM (≈ 3.12 µg/mL)

Cc1nc2ccccn2c1C(=O)NNC(=O)c1ccco1
IC50 (Pantothenate synthetase): 8.93 µM | cytotoxicity at 72 h, 50 µM [2]: 16.8% | MIC [1]: 11 µM (≈ 3.12 µg/mL)

Cc1nc2ccccn2c1C(=O)Nc1ccc(Br)cc1
IC50 (Pantothenate synthetase): 6.95 µM | MIC [1]: 37.9 µM (≈ 12.5 µg/mL)

Cc1ccc(C(=O)NNC(=O)c2c(C)nc3ccccn23)cc1
IC50 (Pantothenate synthetase): 3.35 µM | MIC [1]: 80.9 µM (≈ 24.9 µg/mL)

Cc1nc2ccccn2c1C(=O)NNC(=O)c1cc([N+](=O)[O-])cc([N+](=O)[O-])c1
IC50 (Pantothenate synthetase): 6.48 µM | cytotoxicity at 72 h, 50 µM [2]: 40.6% | MIC [1]: 16.2 µM (≈ 6.24 µg/mL)

Cc1nc2ccccn2c1C(=O)NCc1ccco1
IC50 (Pantothenate synthetase): 2.81 µM | cytotoxicity at 72 h, 50 µM [2]: 20.7% | MIC [1]: 24.4 µM (≈ 6.23 µg/mL)

Cc1nc2ccccn2c1C(=O)N/N=C/c1ccc([N+](=O)[O-])cc1
IC50 (Pantothenate synthetase): > 25 µM | MIC [1]: 38.6 µM (≈ 12.5 µg/mL)
